Test results from ChEMBL document CHEMBL4325827, “Bifidenone: Structure-Activity Relationship and Advanced Preclinical Candidate” (J Med Chem, 2018).

How the values were obtained:
M14 = assay: Antiproliferative activity against human M14 cells after 72 hrs by CellTiter 96 aqueous nonradioactive cell proliferation assay; format: functional, cell-based; settings: M14, 72 h
In short: (§1)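 Antiproliferation in cultured tumour cells, at least 3 replicate wells per concentration per experiment. NCI-H460 came from ATCC. M14, NCI/ADR-RES, OVCAR-4, HCT-15, ACHN and SF-295 came from the National Cancer Institute. IC50 reported from single experiments where no SD is given.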

NCI-H460 = assay: Antiproliferative activity against human NCI-H460 cells after 72 hrs by CellTiter 96 aqueous nonradioactive cell proliferation assay; format: functional, cell-based; settings: NCI-H460, 72 h; in short: as §1
NCI/ADR-RES = assay: Antiproliferative activity against taxane-resistant human NCI/ADR-RES cells after 72 hrs by CellTiter 96 aqueous nonradioactive cell proliferation assay; format: functional, cell-based; in short: as §1
OVCAR-4 = assay: Antiproliferative activity against taxane-resistant human OVCAR4 cells after 72 hrs by CellTiter 96 aqueous nonradioactive cell proliferation assay; format: functional, cell-based; settings: OVCAR-4, 72 h; in short: as §1
UO-31 = assay: Antiproliferative activity against taxane-resistant human UO31 cells after 72 hrs by CellTiter 96 aqueous nonradioactive cell proliferation assay; format: functional, cell-based; settings: UO-31, 72 h
HCT-15 = assay: Antiproliferative activity against taxane-resistant human HCT15 cells after 72 hrs by CellTiter 96 aqueous nonradioactive cell proliferation assay; format: functional, cell-based; settings: HCT-15, 72 h; in short: as §1
ACHN = assay: Antiproliferative activity against taxane-resistant human ACHN cells after 72 hrs by CellTiter 96 aqueous nonradioactive cell proliferation assay; format: functional, cell-based; in short: as §1
SF-295 = assay: Antiproliferative activity against taxane-resistant human SF295 cells after 72 hrs by CellTiter 96 aqueous nonradioactive cell proliferation assay; format: functional, cell-based; settings: SF-295, 72 h; in short: as §1
EKVX = assay: Antiproliferative activity against taxane-resistant human EKVX cells after 72 hrs by CellTiter 96 aqueous nonradioactive cell proliferation assay; format: functional, cell-based
[1] = Drug uptake in tumor of human LOXIMVI cells xenografted in Crl:NU(NCr)-Foxn1 nu mouse at 40 mg/kg, ip measured at 3 hrs post injection by LC-MS analysis; format: ADME, organism-based, Neoplasm; settings: in vivo
In short: (§2)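 Male Nu/Nu mice, some bearing NCI-H460 or LOX-IMVI xenografts, given a single ip dose at 3 mL/kg. Organic vehicle components were dissolved first, with the aqueous part added gradually. Mice were euthanized at 1 h or 3 h. Cardiac blood was taken into NaEDTA/NaF plasma separator tubes. Quantification used loratadine internal standard against a spiked blank-plasma curve. Tumours were run as duplicate ~200 mg samples homogenized in 3% SDS and extracted twice with ethyl acetate, assuming 1 g tissue = 1 mL.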

[2] = Drug uptake in tumor of human NCI-H460 cells xenografted in Crl:NU(NCr)-Foxn1 nu mouse at 40 mg/kg, ip measured at 3 hrs post injection by LC-MS analysis; format: ADME, organism-based, Neoplasm; settings: in vivo; in short: as §2
[3] = Time at which plasma concentration stays above NCI-H460 IC50 in Crl:NU(NCr)-Foxn1 nu mouse xenografted with human NCI-H460 cells at 40 mg/kg, ip injected via vehicle consisting 40% propylene glycol, 20% tween-20, 20% PEG400, and 20% ethanol by LC-MS analysis; format: ADME, organism-based; settings: in vivo
[4] = Plasma concentration in Crl:NU(NCr)-Foxn1 nu mouse at 40 mg/kg, ip injected via vehicle consisting 40% propylene glycol, 20% tween-20, 20% PEG400, 20% ethanol […] by LC-MS analysis; format: ADME, organism-based; settings: in vivo; in short: as §2
[5] = Plasma concentration in Crl:NU(NCr)-Foxn1 nu mouse at 40 mg/kg, ip injected via vehicle consisting 25% propylene glycol, 20% tween-20, 20% PEG400, 20% ethanol by LC-MS analysis; format: ADME, organism-based; settings: in vivo; in short: as §2
[6] = Plasma concentration in Crl:NU(NCr)-Foxn1 nu mouse at 40 mg/kg, ip injected via vehicle consisting 45% propylene glycol, <3 % tween-20, 20% PEG400, 20% ethanol by LC-MS analysis; format: ADME, organism-based; settings: in vivo; in short: as §2
[7] = Time at which plasma concentration stays above NCI-H460 IC50 in Crl:NU(NCr)-Foxn1 nu mouse xenografted with human NCI-H460 cells at 40 mg/kg, ip injected via vehicle consisting 40.5% propylene glycol, 2.7% tween-20, 31.5% PEG400, 15.3% ethanol and 10% water by LC-MS analysis; format: ADME, organism-based; settings: in vivo
[8] = Ratio of plasma concentration in Crl:NU(NCr)-Foxn1 nu mouse at 40 mg/kg, ip injected via vehicle consisting 40.5% propylene glycol, 2.7% tween-20, 31.5% PEG400, 15.3% ethanol and 10% water measured at 30 mins post injection to IC50 for human NCI-H460 cells; format: ADME, organism-based; settings: in vivo, 0.5 h
[9] = Ratio of plasma concentration in Crl:NU(NCr)-Foxn1 nu mouse at 40 mg/kg, ip injected via vehicle consisting 40.5% propylene glycol, 2.7% tween-20, 31.5% PEG400, 15.3% ethanol and 10% water measured at 1 hr post injection to IC50 for human NCI-H460 cells; format: ADME, organism-based; settings: in vivo
[10] = Ratio of plasma concentration in Crl:NU(NCr)-Foxn1 nu mouse at 75 to 100 mg/kg, ip injected via vehicle consisting 40.5% propylene glycol, 2.7% tween-20, 31.5% PEG400, 15.3% ethanol and 10% water measured at 6 hrs post injection to IC50 for human NCI-H460 cells; format: ADME, organism-based; settings: in vivo

Row | SMILES | IC50 (NCI-H460) [µM] | IC50 (M14) [µM] | other results
1 | C=CC[C@H]1C[C@]2([C@@H](C)Cc3ccc(OC)c(O)c3)OCOC2=CC1=O | 0.08 | 0.008 | 
2 | C=CC[C@H]1C[C@]2(C(C)Cc3ccc(OC)c(N)c3)OCOC2=CC1=O (stereo partly drawn) | 0.18 | 0.049 | 
3 | CC(=O)O[C@H]1C(=O)[C@@]2(C)[C@H]([C@H](OC(=O)c3ccccc3)[C@]3(O)C[C@H](OC(=O)[C@H](O)[C@@H](NC(=O)c4ccccc4)c4ccccc4)C(C)=C1C3(C)C)[C@]1(OC(C)=O)CO[C@@H]1C[C@@H]2O [PACLITAXEL] |  |  | IC50 (NCI/ADR-RES): > 9 µM; IC50 (OVCAR-4): > 0.6 µM; IC50 (UO-31): 0.24 µM; IC50 (HCT-15): 0.19 µM; IC50 (ACHN): 0.08 µM; IC50 (SF-295): 0.056 µM; IC50 (EKVX): 0.15 µM
4 | C=CC[C@H]1C[C@]2([C@@H](C)Cc3ccc(OC)cc3F)OCOC2=CC1=O | 0.094 | 0.014 | Drug uptake [1]: Active
5 | C=CC[C@H]1C[C@]2([C@@H](C)Cc3cc(F)c(OC)cc3F)OCOC2=CC1=O | 0.059 | 0.03 | Drug uptake [2]: Active
6 | C=CC[C@H]1C[C@]2([C@@H](C)Cc3cc(C#N)c(OC)cc3F)OCOC2=CC1=O | 0.15 | 0.037 | 
7 | C=CC[C@H]1C[C@]2([C@@H](C)Cc3cnc(OC)c(OC)c3)OCOC2=CC1=O | > 20 | > 20 | 
8 | C=CC[C@H]1C[C@]2([C@@H](C)Cc3ccc(OC(F)(F)F)cc3)OCOC2=CC1=O | 3.8 | > 20 | 
9 | C=CC[C@H]1C[C@]2([C@@H](C)Cc3cc(O)c(OC)cc3F)OCOC2=CC1=O | 0.033 | 0.009 | 
10 | C=CC[C@H]1C[C@]2([C@@H](C)Cc3ccc(OC)c(F)c3)OCOC2=CC1=O | 0.09 | 0.008 | 
11 | C=CC[C@H]1C[C@]2([C@@H](C)Cc3ccccc3)OCOC2=CC1=O | 9.7 | 5.1 | 
12 | C=CC[C@H]1C[C@]2(C(C)Cc3cc(C(N)=O)c(OC)cc3F)OCOC2=CC1=O (stereo partly drawn) | 0.33 | 0.004 | 
13 | C=CC[C@H]1C[C@]2(C(C)Cc3ccc(F)cc3)OCOC2=CC1=O (stereo partly drawn) | > 20 | > 20 | 
14 | C=CC[C@H]1C[C@]2([C@@H](C)Cc3ccc(OC)cc3)OCOC2=CC1=O | 0.09 | 0.02 | 
15 | C=CC[C@H]1C[C@]2([C@@H](C)Cc3cc(N)c(OC)cc3F)OCOC2=CC1=O | 0.16 | 0.029 | 
16 | C=CC[C@H]1C[C@]2([C@@H](C)Cc3ccc(OC)nc3)OCOC2=CC1=O | 0.33 | 0.18 | 
17 | C=CC[C@H]1C[C@]2([C@@H](C)Cc3ccc(OC)c(NC(C)=O)c3)OCOC2=CC1=O | 0.31 | 0.085 | 
18 | C=CC[C@H]1C[C@]2([C@@H](C)Cc3cc(NC(C)=O)c(OC)cc3F)OCOC2=CC1=O | 0.071 | 0.052 | 
19 | C=CC[C@H]1C[C@]2([C@H](C)Cc3cc(F)c(OC)cc3F)OCOC2=CC1=O | 0.035 | 0.01 | 
20 | C=CC[C@@H]1C[C@]2([C@H](C)Cc3ccc(OC)c(OC)c3)OCOC2=CC1=O | > 4 | > 4 | 
21 | C=CC[C@H]1C[C@]2(CCc3ccc(OC)c(OC)c3)OCOC2=CC1=O | 3.2 | 2 | 
22 | C=CC[C@@H]1C[C@]2([C@@H](C)Cc3ccc(OC)c(OC)c3)OCOC2=CC1=O | > 4 | > 4 | 
23 | C=CC[C@H]1C[C@]2([C@@H](C)Cc3ccc(OC)c(Cl)c3)OCOC2=CC1=O | 0.64 | 0.24 | 
24 | C=CC[C@H]1C[C@]2([C@H](C)Cc3ccc(OC)c(F)c3F)OCOC2=CC1=O | 3.3 | 3.8 | 
25 | C=CC[C@H]1C[C@]2([C@@H](C)Cc3ccc(OC)c(OC)c3)OCOC2=CC1=O |  | 0.11 | Time [3]: 1 h; Drug uptake [4]: Active; Drug uptake [5]: Not Active; Drug uptake [6]: Active; Time [7]: 3 h; Ratio [8]: > 6; Ratio [9]: > 3; Ratio [10]: > 4
26 | C=CC[C@H]1C[C@]2([C@@H](C)Cc3ccc(OC)c(N4CCOCC4)c3)OCOC2=CC1=O | > 20 | > 20 | 
27 | C=CC[C@H]1C[C@]2([C@@H](C)Cc3ccc(OC)c(C)c3)OCOC2=CC1=O | 0.63 | 0.41 | 

Second part, led by results:

Row | IC50 (NCI-H460) [µM] | SMILES | IC50 (M14) [µM] | other results
28 | > 20 | C=CC[C@H]1C[C@]2([C@@H](C)Cc3ccc(OC(C)=O)cc3)OCOC2=CC1=O | > 20 | 
29 | 0.12 | C=CC[C@H]1C[C@]2([C@@H](C)Cc3cc(OC)c(OC)cc3F)OCOC2=CC1=O | 0.014 | 
30 | 10.6 | C=CC[C@H]1C[C@]2([C@@H](C)Cc3cccc(OC)c3)OCOC2=CC1=O | 8.8 | 
31 | 0.12 | C=CC[C@H]1C[C@]2([C@H](C)Cc3ccc(OC)cc3)OCOC2=CC1=O | 0.081 | 
32 | 11 | C=CC[C@H]1C[C@]2(C(CC)Cc3ccc(OC)c(OC)c3)OCOC2=CC1=O (mixture of isomers) | 2.6 | 
33 | 0.65 | C=CC[C@H]1C[C@]2([C@@H](C)Cc3cc(C)c(OC)cc3F)OCOC2=CC1=O | 0.23 | 
34 | 1.1 | C=CC[C@H]1C[C@]2([C@@H](C)Cc3ccc(OC)c(C(=O)NC)c3)OCOC2=CC1=O | 1.4 | 
35 | 0.28 | C=CC[C@H]1C[C@]2(C(C)Cc3ccc(OCC)cc3)OCOC2=CC1=O (stereo partly drawn) | 0.65 | 
36 | 0.34 | C=CC[C@H]1C[C@]2([C@@H](C)Cc3ccc(OC)c(C#N)c3)OCOC2=CC1=O | 0.18 | 
37 | 0.32 | C=CC[C@H]1C[C@]2([C@H](C)Cc3ccc(OC)c(OC)c3)OCOC2=CC1=O | 0.3 | 
38 | > 20 | C=CC[C@H]1C[C@]2([C@@H](C)Cc3ccc(O)cc3)OCOC2=CC1=O | > 20 | 
39 | 2.5 | C=CC[C@H]1C[C@]2([C@H](C)Cc3c(F)cc(OC)cc3F)OCOC2=CC1=O | 0.32 | 
40 | 0.11 | C=CC[C@H]1C[C@]2(C(C)Cc3ccc(OC)c(OC(C)=O)c3)OCOC2=CC1=O (stereo partly drawn) | 0.016 | 
41 | 0.066 | C=CC[C@H]1C[C@]2([C@@H](C)Cc3ccc(OC)c(C(N)=O)c3)OCOC2=CC1=O | 0.012 | 
42 | > 20 | C=CC[C@H]1C[C@]2([C@@H](C)Cc3cnc(OC)cc3F)OCOC2=CC1=O | 8 | 
